# Reference: ChEMBL document CHEMBL4610022, “Imidazolidine-2,4,5- and pirimidine-2,4,6-triones - New primary pharmacophore for soluble epoxide hydrolase inhibitors with enhanced water solubility” (Bioorg Med Chem Lett, 2020)
# How the values were obtained:
# [1] = Solubility of compound in pH 7.4 sodium phosphate buffer; assay type: physicochemical
# How it was run: (§1)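 Solubility measured in 0.1 M sodium phosphate buffer, pH 7.4, containing 1% DMSO.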
# [2] = molecular target: T1, Bifunctional epoxide hydrolase 2 (Homo sapiens, UniProt P34913); test: Inhibition of human soluble epoxide hydrolase by kinetic fluorescent assay
# T1 sequence (P34913 whole entry): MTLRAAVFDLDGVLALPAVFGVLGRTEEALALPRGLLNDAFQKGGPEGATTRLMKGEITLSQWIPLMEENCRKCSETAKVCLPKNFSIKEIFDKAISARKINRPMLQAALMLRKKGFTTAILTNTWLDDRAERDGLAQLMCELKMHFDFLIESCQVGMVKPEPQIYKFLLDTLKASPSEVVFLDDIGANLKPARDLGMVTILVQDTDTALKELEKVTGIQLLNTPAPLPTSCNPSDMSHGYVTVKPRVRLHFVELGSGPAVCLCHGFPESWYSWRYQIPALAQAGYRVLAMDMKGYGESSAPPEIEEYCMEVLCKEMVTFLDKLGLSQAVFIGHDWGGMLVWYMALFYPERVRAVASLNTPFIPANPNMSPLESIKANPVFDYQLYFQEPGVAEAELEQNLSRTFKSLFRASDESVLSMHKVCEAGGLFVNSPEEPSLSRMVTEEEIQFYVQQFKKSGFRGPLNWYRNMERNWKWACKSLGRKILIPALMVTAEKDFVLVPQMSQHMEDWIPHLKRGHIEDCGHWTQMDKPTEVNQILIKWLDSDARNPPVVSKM
# How it was run: (§2)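 Kinetic fluorescent read-out of sEH activity; each reported value is the mean of three separate experiments.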
# [3] = molecular target: T1, Bifunctional epoxide hydrolase 2; test: Inhibition of human soluble epoxide hydrolase using cyano(2methoxy naphthalen-6-yl)methyl trans-(3-phenyloxyran-2-yl)methylcarbonate as substrate preincubated for 5 mins followed by substrate addition and measured after 10 mins by fluorescence based assay; how it was run: as §2
# [4] = Aqueous solubility of compound; assay type: physicochemical; how it was run: as §1
solubility [1] [µM],IC50 [2] [nM],IC50 [3] [nM],solubility [4] [µM],Structure (SMILES)
650,80.3,,,O=C1C(=O)N(CC23CC4CC(CC(C4)C2)C3)C(=O)N1CCN(CCN1C(=O)C(=O)N(CC23CC4CC(CC(C4)C2)C3)C1=O)CCN1C(=O)C(=O)N(CC23CC4CC(CC(C4)C2)C3)C1=O
20,,9.6,,CC12CC3CC(C)(C1)CC(NC(=O)NC1C4CC5CC(C4)CC1C5)(C3)C2 (stereo not given)
85,1,,,O=C(Nc1ccccc1F)NC1C2CC3CC(C2)CC1C3 (stereo not given)
75,,1.5,,O=C(NCCCCCCCCNC(=O)NCCC12CC3CC(CC(C3)C1)C2)NCCC12CC3CC(CC(C3)C1)C2
150,8420,,,O=C1C2CC3CC1CC(N1C(=O)C(=O)N(C45CC6CC(C4)C(=O)C(C6)C5)C1=O)(C3)C2
65,0.7,,,O=C(NCC12CC3CC(CC(C3)C1)C2)Nc1ccccc1F
70,6.7,,,O=C(NCCN(CCNC(=O)NCC12CC3CC(CC(C3)C1)C2)CCNC(=O)NCC12CC3CC(CC(C3)C1)C2)NCC12CC3CC(CC(C3)C1)C2
85,,,,O=C(Nc1ccc(C23CC4CC(CC(C4)C2)C3)cc1)Nc1ccccc1F
100,22.8,,,CC12CC3CC(C)(C1)CC(N1C(=O)C(=O)N(C4C5CC6CC(C5)CC4C6)C1=O)(C3)C2 (stereo not given)
,,,5,O=C(Nc1ccc(OC(F)(F)F)cc1)N[C@H]1CC[C@H](Oc2ccc(C(=O)O)cc2)CC1
100,650,,,CCC(CC12CC3CC(CC(C3)C1)C2)N1C(=O)C(=O)N(CCCCCCCCN2C(=O)C(=O)N(C(CC)CC34CC5CC(CC(C5)C3)C4)C2=O)C1=O (stereo not given)
350,311,,,O=C1C(=O)N(c2ccccc2F)C(=O)N1CC12CC3CC(CC(C3)C1)C2
100,,3.4,,O=C(NCCCCNC(=O)NCCC12CC3CC(CC(C3)C1)C2)NCCC12CC3CC(CC(C3)C1)C2
900,294,,,O=C1C(=O)N(CCC23CC4CC(CC(C4)C2)C3)C(=O)N1CCCCN1C(=O)C(=O)N(CCC23CC4CC(CC(C4)C2)C3)C1=O
120,1.6,,,O=C1C(=O)N(C23CC4CC(CC(C4)C2)C3)C(=O)N1CCCCCCN1C(=O)C(=O)N(C23CC4CC(CC(C4)C2)C3)C1=O
500,,0.4,,O=C(NC12CC3CC(CC(Cl)(C3)C1)C2)N[C@H]1CC[C@H](Oc2ccc(C(=O)O)cc2)CC1
210,7.7,,,O=C(O)c1ccc(O[C@H]2CC[C@H](N3C(=O)C(=O)N(c4ccc(OC(F)(F)F)cc4)C3=O)CC2)cc1

solubility [1] [µM],IC50 [2] [nM],IC50 [3] [nM],solubility [4] [µM],Structure (SMILES)
100,4.5,,,O=C(NC1CCCCCC1)N[C@H]1CC[C@H](Oc2ccc(C(=O)O)cc2)CC1
200,371,,,CC12CC3CC(C)(C1)CC(N1C(=O)C(=O)N(c4ccccc4F)C1=O)(C3)C2
250,0.4,,,O=C(O)c1ccc(O[C@H]2CC[C@H](N3C(=O)C(=O)N(C45CC6CC(CC(Cl)(C6)C4)C5)C3=O)CC2)cc1
40,,13.8,,CCC(CC12CC3CC(CC(C3)C1)C2)NC(=O)NC12CC3CC(C)(C1)C[C@@](C)(C3)C2 (stereo not given in full)
90,8.4,,,CCC(CC12CC3CC(CC(C3)C1)C2)N1C(=O)C(=O)N(CCCCN2C(=O)C(=O)N(C(CC)CC34CC5CC(CC(C5)C3)C4)C2=O)C1=O (stereo not given)
65,3.6,,,CC12CC3CC(C)(C1)CC(NC(=O)Nc1ccccc1F)(C3)C2
80,,0.8,,O=C(NCCCCCCNC(=O)NCCC12CC3CC(CC(C3)C1)C2)NCCC12CC3CC(CC(C3)C1)C2
250,6130,,,O=C1C(=O)N(C2C3CC4CC(C3)CC2C4)C(=O)N1c1ccccc1F (stereo not given)
280,86.8,,,O=C(O)c1ccc(O[C@H]2CC[C@H](N3C(=O)C(=O)N(C4CCCCCC4)C3=O)CC2)cc1
1300,92,,,O=C1C(=O)N(CCC23CC4CC(CC(C4)C2)C3)C(=O)N1CCCCCCN1C(=O)C(=O)N(CCC23CC4CC(CC(C4)C2)C3)C1=O
110,3.8,,,O=C1C(=O)N(C23CC4CC(CC(C4)C2)C3)C(=O)N1CCCCCCCCN1C(=O)C(=O)N(C23CC4CC(CC(C4)C2)C3)C1=O
900,466,,,CC(N1C(=O)C(=O)N(c2ccccc2F)C1=O)C12CC3CC(CC(C3)C1)C2 (stereo not given)
600,438,,,O=C1C(=O)N(CCC23CC4CC(CC(C4)C2)C3)C(=O)N1CCCCCCCCN1C(=O)C(=O)N(CCC23CC4CC(CC(C4)C2)C3)C1=O
55,,,,CC(NC(=O)Nc1ccccc1F)C12CC3CC(CC(C3)C1)C2 (stereo not given)
250,160,,,O=C1C(=O)N(c2ccccc2F)C(=O)N1c1ccc(C23CC4CC(CC(C4)C2)C3)cc1
100,216,,,CCC(CC12CC3CC(CC(C3)C1)C2)N1C(=O)C(=O)N(C23CC4CC(C)(C2)C[C@@](C)(C4)C3)C1=O (stereo not given in full)
1750,12,,,O=C(NC12CC3CC(C1)C(=O)C(C3)C2)NC12CC3CC(C1)C(=O)C(C3)C2
